ChEMBL document CHEMBL1629547, “Zidovudine impairs adipogenic differentiation through inhibition of clonal expansion” (Antimicrob Agents Chemother, 2008)
Calls of active or inactive are those of the source. The rule behind the calls is not given here.

How the values were obtained:
Homo sapiens = assay: Antiproliferative activity against human subcutaneous preadipocyte assessed as [3H]thymidine incorporation at 6 uM; format: functional
In short: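 Primary human subcutaneous preadipocytes (collagenase-digested abdominal fat, kept in DMEM-Ham's F-12 1:1 with 10% FBS and 172 µM ascorbate 2-phosphate) were given drug or vehicle for 24 h. [3H]thymidine was then added for a further 24 h, and cells were filter-harvested and counted by beta counter (cpm). There were 4 to 16 replicates per experiment, in at least 3 independent experiments.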

[1] = Antiproliferative activity against mouse 3T3-F442A cells assessed as [3H]thymidine incorporation at 6 uM; format: functional
[2] = Cytotoxicity against mouse 3T3-F442A cells at 1 uM after 8 days by trypan blue staining
[3] = Cytotoxicity against mouse 3T3-F442A cells at 6 uM after 8 days by trypan blue staining
Mus musculus [4] = species on record: Mus musculus; assay: Induction of adipocyte differentiation in mouse 3T3-F442A cells assessed as triglyceride accumulation at 1 uM on day 9 by oil red O staining relative to control; format: functional, cell-based
In short: (§1)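 Drug was added to 3T3-F442A cells only after clonal expansion was complete. On day 9 cells were fixed in formalin and stained with 0.0021% Oil red O in 60% isopropanol. Dye was extracted with 100% isopropanol and fluorescence read at 495 nm. Data are from four independent experiments, ANOVA with Bonferroni versus control.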

[5] = Antiproliferative activity against mouse 3T3-F442A cells assessed as [3H]thymidine incorporation at 3 uM; format: functional
[6] = Antiproliferative activity against mouse 3T3-F442A cells assessed as [3H]thymidine incorporation at 1 uM; format: functional
Mus musculus [7] = species on record: Mus musculus; assay: Antiproliferative activity against mouse 3T3-F442A cells assessed as [3H]thymidine incorporation at 0.1 uM; format: functional, cell-based
Mus musculus [8] = species on record: Mus musculus; assay: Induction of preadipocyte differentiation in mouse 3T3-F442A cells assessed as adiponectin mRNA expression on day 9 by RT-PCR analysis; format: functional, cell-based
In short: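 3T3-F442A preadipocytes were exposed to drug or vehicle from day −7, induced on day 0 and differentiated to day +9, when RNA was taken. Adiponectin mRNA was measured by real-time RT-PCR (42 cycles, 94/55/72°C) against transferrin receptor as calibrator. RNA and cDNA were pooled; there were three independent experiments with triplicate PCR each.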

3T3-F442A [9] = assay: Induction of preadipocyte differentiation in mouse 3T3-F442A cells assessed as PPARgamma mRNA expression on day 4 by RT-PCR analysis
3T3-F442A (Mus musculus) [10] = assay: as above
Mus musculus [11] = species on record: Mus musculus; assay: Induction of preadipocyte differentiation in mouse 3T3-F442A cells assessed as triglyceride accumulation at 6 uM after 9 days by oil red O staining relative to control; format: functional, cell-based
In short: (§2)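 Drug was present while 3T3-F442A cells differentiated. On day 9 cells were fixed in 10% formalin and stained with 0.0021% (wt/vol) Oil red O in 60% isopropanol. Cells were dried, dye extracted with 100% isopropanol, and fluorescence read at 495 nm. Data are from three independent experiments, Mann-Whitney U test versus control.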

Mus musculus [12] = species on record: Mus musculus; assay: Antiproliferative activity against mouse 3T3-F442A cells assessed as mtDNA depletion; format: functional, cell-based
Mus musculus [13] = species on record: Mus musculus; assay: Induction of preadipocyte differentiation in mouse 3T3-F442A cells assessed as triglyceride accumulation at 3 uM after 9 days by oil red O staining relative to control; format: functional, cell-based; in short: as §2
Mus musculus [14] = species on record: Mus musculus; assay: Induction of preadipocyte differentiation in mouse 3T3-F442A cells assessed as triglyceride accumulation at 0.1 uM after 9 days by oil red O staining relative to control; format: functional, cell-based; in short: as §2
Mus musculus [15] = species on record: Mus musculus; assay: Antiproliferative activity against mouse 3T3-F442A cells assessed as [3H]thymidine incorporation; format: functional, cell-based
Mus musculus [16] = species on record: Mus musculus; assay: Induction of adipocyte differentiation in mouse 3T3-F442A cells assessed as C/EBPalpha mRNA expression on day 6 by RT-PCR analysis; format: functional, cell-based
3T3-F442A [17] = assay: Induction of preadipocyte differentiation in mouse 3T3-F442A cells assessed as C/EBPalpha mRNA expression on day 6 by RT-PCR analysis
3T3-F442A (Mus musculus) [18] = assay: as above
Mus musculus [19] = species on record: Mus musculus; assay: Induction of adipocyte differentiation in mouse 3T3-F442A cells assessed as PPARgamma mRNA expression on day 6 by RT-PCR analysis; format: functional, cell-based
[20] = Antiproliferative activity against mouse 3T3-F442A cells assessed as [3H]thymidine incorporation at 180 uM; format: functional
Mus musculus [21] = species on record: Mus musculus; assay: Induction of adipocyte differentiation in mouse 3T3-F442A cells assessed as triglyceride accumulation at 6 uM on day 9 by oil red O staining relative to control; format: functional, cell-based; in short: as §1

For `Cc1cn([C@H]2C[C@H](N=[N+]=[N-])[C@@H](CO)O2)c(=O)[nH]c1=O` [ZIDOVUDINE], the Activity (Homo sapiens) was “Active”, the Activity [1] was 30% and the Activity [2] was “Non-toxic”. For the same compound, the Activity [3] was “Non-toxic”, the Activity (Mus musculus [4]) was “inactive” and the Activity [5] was 30%. For the same compound, the Activity [6] was 30%, the Activity (Mus musculus [7]) was “inactive” and the Activity (Mus musculus [8]) was “Active”. The Activity (3T3-F442A [9]) was “Active”, the Activity (3T3-F442A (Mus musculus) [10]) was “Active” and the Activity (Mus musculus [11]) was “Active”. For the same compound, the Activity (Mus musculus [12]) was “inactive”, the Activity (Mus musculus [13]) was “inactive” and the Activity (Mus musculus [14]) was “inactive”. The Activity (Mus musculus [15]) was “Active”, the Activity (Mus musculus [16]) was “inactive” and the Activity (3T3-F442A [17]) was “Active”. For the same compound, the Activity (3T3-F442A (Mus musculus) [18]) was “Active”, the Activity (Mus musculus [19]) was “inactive” and the Activity [20] was 30%. For the same compound, the Activity (Mus musculus [21]) was “inactive”.
